Consider one molecule from ChEMBL document CHEMBL1153534, “Design and synthesis of androgen receptor antagonists with bulky side chains for overcoming antiandrogen resistance” (J Med Chem, 2009).

One may read the pIC50 as the negative decadic logarithm of the IC50, by convention in mol/L.

Assay [1] concerns the target T1, Androgen receptor (Homo sapiens) (UniProt P10275).
T1 sequence (whole entry): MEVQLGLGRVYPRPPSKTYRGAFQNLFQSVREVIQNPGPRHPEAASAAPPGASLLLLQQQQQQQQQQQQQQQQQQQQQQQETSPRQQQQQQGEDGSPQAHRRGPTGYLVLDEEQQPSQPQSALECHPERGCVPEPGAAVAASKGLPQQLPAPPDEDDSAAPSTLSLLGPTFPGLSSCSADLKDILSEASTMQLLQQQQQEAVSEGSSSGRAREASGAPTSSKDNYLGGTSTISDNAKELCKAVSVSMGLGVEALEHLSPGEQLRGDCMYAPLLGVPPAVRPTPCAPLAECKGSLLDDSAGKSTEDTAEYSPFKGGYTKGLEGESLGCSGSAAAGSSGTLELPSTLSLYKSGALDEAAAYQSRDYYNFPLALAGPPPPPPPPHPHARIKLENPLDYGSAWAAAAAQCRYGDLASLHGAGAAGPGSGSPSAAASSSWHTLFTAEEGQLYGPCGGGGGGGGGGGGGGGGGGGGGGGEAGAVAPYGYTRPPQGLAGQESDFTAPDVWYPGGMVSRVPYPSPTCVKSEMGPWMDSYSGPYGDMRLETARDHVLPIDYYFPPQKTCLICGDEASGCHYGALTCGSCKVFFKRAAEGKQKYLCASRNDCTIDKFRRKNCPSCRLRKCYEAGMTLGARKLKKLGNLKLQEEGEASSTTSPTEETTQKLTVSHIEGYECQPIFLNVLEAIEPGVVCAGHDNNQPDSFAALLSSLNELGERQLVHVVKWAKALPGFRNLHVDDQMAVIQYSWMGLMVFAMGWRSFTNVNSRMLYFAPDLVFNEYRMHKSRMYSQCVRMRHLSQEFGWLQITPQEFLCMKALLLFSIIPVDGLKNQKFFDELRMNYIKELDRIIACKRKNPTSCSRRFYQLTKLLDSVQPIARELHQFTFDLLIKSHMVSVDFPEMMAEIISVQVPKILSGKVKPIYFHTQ
Briefly: Activity in human PC3 cells expressing wild-type androgen receptor assessed as ARE-dependent transactivation at 1 uM after 24 hrs by luciferase reporter gene assay in absence of DHT. The note with it: PC-3. In kind it is cell-based. The essentials: (§1)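 PC-3 cells, which lack endogenous AR, transiently transfected with plasmids expressing human AR (WT, T877A, W741C or H874Y) plus an ARE-driven MMTV-luc reporter. Cells were treated with or without 0.1 nM DHT. Firefly luciferase was standardized to a Renilla control and normalized to the 0.1 nM DHT signal. Mean ± sd.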
On the technique in general: In a reporter assay the amount or activity of a reporter protein is the signal.

Assay [2] deals with T2, Androgen receptor (Homo sapiens), P10275 [W742C].
T2 sequence (whole entry): T1 sequence (whole entry) with W742C
Description: Activity in human PC3 cells expressing androgen receptor W741C mutant assessed as ARE-dependent transactivation at 0.1 uM after 24 hrs by luciferase reporter gene assay in absence of DHT. It counts as cell-based. The note with it: PC-3. The essentials: as §1

In the next assay the test system is PC-3. Description: Cytotoxicity against human PC3 cells after 72 hrs by MTT assay. In kind it is functional, cell-based. As to conditions: Homo sapiens, PC-3, 72 h; read-out: IC50. For orientation: Formazan colour is commonly taken as a measure of viable cells.
In assay [3] the target is T1, Androgen receptor (Homo sapiens). Briefly: Activity in human PC3 cells expressing wild-type androgen receptor assessed as ARE-dependent transactivation at 0.1 uM after 24 hrs by luciferase reporter gene assay in absence of DHT. It counts as cell-based. The note with it: PC-3. The essentials:
as §1

Residue numbers refer to the chain shown, from its start. pIC50: −log10 of the molar value. The source made the active and inactive calls. The rule behind the calls is not given here.

As for `COc1cc(/C=C(\C(=O)/C=C/C2=C(C)CCCC2(C)C)C(=O)/C=C/c2ccc(O)c(OC)c2)ccc1O`, the outcome in assay [1], in assay [2] and in assay [3] was inactive. In the assay with PC-3, the pIC50 was 5.38.
